Most compounds without a hit are left out; they make up all but 2.2% or so of the library.
SUMO HTRF inh = blocks human SUMOylation mediated by UBC9. P63279. 290,000 tested, 0.36% active. AID 2006. inhibition, % at 35 µM. HTRF SUMOylation assay, SAE1/SAE2 + UBC9, in vitro; in the data active means inhibition above about 50%, passing the limit was not always enough
UBC13 polyUb = human UBC13 polyubiquitination inhibition | P61088 | UBC13 polyubiquitin chain formation, TR-FRET | inhibition, % at 20 µM | 330,000 tested, 0.47% active | AID 485273; in the data active means inhibition above about 45%, passing the limit was not always enough
GSTO1 inh = blocks human GSTO1 in RBBP9 counter-screen; recombinant GSTO1, activity-based probe fluorescence polarization; inhibition, % at 5.96 µM; 300,000 tested, 1.1% active; AID 1974;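 active means inhibition above the campaign mean inhibition plus 3 SD, cut at about 35% in these data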
Rin1 Abl inh = human Rin1-Abl interaction inhibition; AID 588664; inhibition, % at 7.35 µM; TR-FRET Rin1/Abl binding, biochemical; P00519+Q13671; 360,000 tested, 0.4% active; in the data active means inhibition above about 5%, passing the limit was not always enough
Apaf1 inhib = inhibitors of human Apaf-1 apoptosome; O14727; reconstituted apoptosome caspase-3 activity, DEVD-Rh110 fluorescence; inhibition, % at 20 µM; 330,000 tested, 0.71% active; active means inhibition of at least 40% at 20 µM
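Material: cell-free apoptosome with Apaf-1, procaspase-3 and caspase-9; Buffer or medium: Hepes pH 7.5 with detergent and BSA; Reagent: cytochrome c trigger plus (Z-DEVD)2-Rh110 caspase-3 substrate; Times: compound with Apaf-1, dATP, procaspase-3 30 min, then 50 min reaction, room temperature; Technique: Rh110 fluorescence intensity.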
PAD4 inh = inhibitors of human PAD4 | recombinant PAD4, RCA probe fluorescence polarization | inhibition, % at 6.36 µM | 330,000 tested, 0.41% active;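 active means percent inhibition above a cutoff equal to the mean of all tested compounds plus 3 SD, cut at about 15% in these data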
Rin1 Abl conf = confirmation of inhibitors of human Rin1-Abl interaction; shares compounds with Rin1 Abl inh; TR-FRET Rin1-Abl binding, purified proteins; inhibition, % at 7.35 µM; 1,300 tested, 49% active; in the data active means inhibition above about 6.5%
GFP quench-1 = quenches GFP fluorescence, counter-screen for Rin1-Abl inhibitors; shares compounds with Rin1 Abl inh; inhibitors/quenchers counterscreen; inhibition, % at 6.75 µM; 1,300 tested, 8.5% active; in the data active means inhibition above about 6.5%;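 further: ABL1-eGFP fusion protein alone without its partner RIN1-SBP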
GFP quench dose = counter-screen for Rin1-Abl inhibitors: GFP quenchers, dose response | shares compounds with Rin1 Abl inh | GFP fluorescence interference/quenching counterscreen | IC50, µM | 230 tested, under 10 active | AID 602182;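 further: ABL1-eGFP fusion protein alone without its RIN1 binding partner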
GFP quench-2 = quenches GFP fluorescence in Rin1-Abl counterscreen | shares compounds with Rin1 Abl inh | GFP fluorescence quenching counterscreen, biochemical | IC50, µM | 25 tested, under 10 active
Numbers stand for hits. Unless noted, how the calls were made is not given here.

Results for COC(=O)c1ccc(CSc2nnc(CNC(=O)COc3ccc(Cl)cc3)o2)o1 ?
SUMO HTRF inh: inactive; UBC13 polyUb: inactive; GSTO1 inh: inactive; Rin1 Abl inh: 17; Apaf1 inhib: inactive; PAD4 inh: inactive; Rin1 Abl conf: 19; GFP quench-1: inactive; GFP quench dose: inactive

How did CCOC(=O)N1CCN(CCC(=O)Nc2ccc(C)c(Br)c2)CC1 do in these assays?
SUMO HTRF inh: inactive; UBC13 polyUb: inactive; GSTO1 inh: inactive; Rin1 Abl inh: 5.6; Apaf1 inhib: inactive; PAD4 inh: inactive; Rin1 Abl conf: inactive; GFP quench-1: inactive

What do the screens show for `CCOC(=O)[C@H]1[C@H]2COc3ccc(Cl)cc3[C@@H]2N2C(=O)CN(Cc3ccco3)C(=O)[C@@]12C`?
UBC13 polyUb: inactive; Rin1 Abl inh: inactive; Apaf1 inhib: inactive; PAD4 inh: inactive

Results for CN(C(=O)c1ccc(NC(=O)Cc2ccc(NC(=O)C3CCN(C(=O)C4CCCC4)CC3)cc2)cc1)C1CCCC1 ?
Rin1 Abl inh: 22; Rin1 Abl conf: 27; GFP quench-1: inactive; GFP quench dose: inactive

Results for CC(NC(=O)C(=O)c1cn(CC(=O)N2CCOCC2)c2ccccc12)c1ccccc1 (configuration not stated) ?
SUMO HTRF inh: inactive; UBC13 polyUb: inactive; GSTO1 inh: inactive; Rin1 Abl inh: 18; Apaf1 inhib: inactive; PAD4 inh: inactive; Rin1 Abl conf: inactive; GFP quench-1: inactive

What do the screens show for `CC(=O)c1c(C)[nH]c(C(=O)Nc2ccccc2N2CCOCC2)c1C`?
SUMO HTRF inh: inactive; UBC13 polyUb: inactive; GSTO1 inh: inactive; Rin1 Abl inh: 4.7; Apaf1 inhib: inactive; PAD4 inh: inactive; Rin1 Abl conf: inactive; GFP quench-1: inactive

How did CCCOC(=O)c1ccc(NC(=O)CCC(=O)OCC)cc1 do in these assays?
SUMO HTRF inh: inactive; UBC13 polyUb: inactive; GSTO1 inh: inactive; Rin1 Abl inh: 10.4; Apaf1 inhib: inactive; PAD4 inh: inactive; Rin1 Abl conf: 13.9; GFP quench-1: inactive

Results for C[C@@H]1CN([C@H](C)CO)C(=O)c2cc(C#CC3CC3)cnc2O[C@H]1CN(C)S(C)(=O)=O ?
Rin1 Abl inh: inactive

Results for Oc1c(CN2CCCCC2)cc(Br)c2cccnc12 ?
SUMO HTRF inh: inactive; UBC13 polyUb: inactive; GSTO1 inh: inactive; Rin1 Abl inh: 11.4; Apaf1 inhib: inactive; PAD4 inh: inactive; Rin1 Abl conf: 8.0; GFP quench-1: inactive

How did CCNc1cc2c(cc1O)CCC1C2CCC2(C)C(O)CCC12 (configuration not stated) do in these assays?
Rin1 Abl inh: 12.5; Rin1 Abl conf: inactive; GFP quench-1: inactive

Results for CC1CCN(C(=O)c2ccc3c(c2NCCO)C(=O)c2ccccc2C3=O)CC1 ?
SUMO HTRF inh: inactive; UBC13 polyUb: inactive; GSTO1 inh: inactive; Rin1 Abl inh: inactive; Apaf1 inhib: inactive; PAD4 inh: inactive

What do the screens show for `CCCc1cc(=O)[nH]c(SCC(=O)Nc2ccc3ccccc3c2)n1`?
UBC13 polyUb: inactive; Rin1 Abl inh: inactive; Apaf1 inhib: inactive; PAD4 inh: inactive

Results for Cc1ccccc1Cc1c(C)nc2c(C(=O)N3CCN(Cc4ccc5c(c4)OCO5)CC3)cnn2c1C ?
UBC13 polyUb: inactive; GSTO1 inh: inactive; Rin1 Abl inh: inactive; Apaf1 inhib: inactive; PAD4 inh: inactive

What do the screens show for `Cc1ccc(NC(=O)COc2ccc(C(=O)c3ccccc3)cc2)c(O)c1`?
SUMO HTRF inh: inactive; UBC13 polyUb: inactive; GSTO1 inh: inactive; Rin1 Abl inh: inactive; Apaf1 inhib: inactive; PAD4 inh: inactive

How did CN(C)c1ccc(-c2[nH][nH]c(=O)c2NC(=O)c2ccc3ccccc3n2)cc1 do in these assays?
Rin1 Abl inh: 35.5; Rin1 Abl conf: 10.1; GFP quench-1: inactive

How did CCC(=O)N(Cc1cc(=O)[nH]c2ccccc12)c1ccccc1OC do in these assays?
SUMO HTRF inh: inactive; UBC13 polyUb: inactive; GSTO1 inh: inactive; Rin1 Abl inh: inactive; Apaf1 inhib: inactive; PAD4 inh: inactive

High-throughput results (PubChem)
